Results published in ChEMBL document CHEMBL5360579, “Exploring the anticancer activity and the mechanism of action of pyrrolomycins F obtained by microwave-assisted total synthesis” (Eur J Med Chem, 2023).
Active and inactive are the calls of the source.

What was measured:
[1] = Cytotoxicity against hTERT-RPE1 cells assessed as inhibition of cell proliferation incubated for 48 hrs by MTT assay; format: toxicity, cell-based, TERT-RPE1; details: human
In short: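 Cells kept in DMEM with 10% heat-inactivated FBS, penicillin/streptomycin, 37 °C, 5% CO2. Plated at 5×10^3 cells/well and left 24 h, then exposed 48 h to 80, 20, 5, 1.25, 0.31 and 0.078 µM (diluted from 5 mM DMSO stocks). MTT added for 2 h at 37 °C, formazan dissolved in DMSO, A570 read. Blank subtracted, viability taken relative to untreated cells. IC50 from a sigmoidal fit of % inhibition vs log concentration. Three experiments, each in triplicate.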

HCT-116 [2] = test: Induction of morphological changes in human HCT-116 cells assessed as reduction in cell clumps at 0.5 uM incubated for 48 hrs by inverted phase-contrast microscopic analysis; format: functional, cell-based
MCF7 = test: Induction of morphological changes in human MCF7 cells assessed as development of long elongations from filamentous protrusions resembling filopodia at 1 uM incubated for 48 hrs by inverted phase-contrast microscopic analysis; format: functional, cell-based
HCT-116 [3] = test: Induction of morphological changes in human HCT-116 cells assessed as appearance of elongated fusiform-shaped cells at 0.5 uM incubated for 48 hrs by scanning electron microscopic analysis; format: functional, cell-based
In short: (§1)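 HCT116 on coverslips, treated 48 h at 0.5 µM. Coverslips rinsed in PBS pH 7.4, fixed in 4% glutaraldehyde for 30 min at 4 °C, then imaged by scanning electron microscopy at 5000X and 20000X.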

HCT-116 [4] = test: Induction of morphological changes in human HCT-116 cells assessed as neuronal sprouting at 0.5 uM incubated for 48 hrs by scanning electron microscopic analysis; format: functional, cell-based; in short: as §1
HCT-116 [5] = test: Induction of morphological changes in human HCT-116 cells assessed as massive vacuolization at 0.5 uM incubated for 48 hrs by scanning electron microscopic analysis; format: functional, cell-based; in short: as §1
HCT-116 [6] = test: Induction of morphological changes in human HCT-116 cells assessed as leakage and perforation of cell membranes at 0.5 uM incubated for 48 hrs by scanning electron microscopic analysis; format: functional, cell-based; in short: as §1
HCT-116 [7] = test: Induction of morphological changes in human HCT-116 cells assessed as appearance of long and thin filopodia at 0.5 uM incubated for 48 hrs by scanning electron microscopic analysis; format: functional, cell-based; in short: as §1
HCT-116 [8] = test: Induction of apoptosis in human HCT-116 cells assessed as chromatin condensation at 0.5 uM incubated for 48 hrs by Hoechst 33342 staining based analysis; format: functional, cell-based
In short: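 HCT116 on coverslips at 5×10^4 cells/well, treated 48 h at 0.5 µM after 24 h attachment. PBS-washed, stained 10 min with Hoechst 33342 (final 1 µg/ml). Nuclei inspected at once by fluorescence microscopy at 640X for chromatin condensation and nuclear fragmentation.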

HCT-116 [9] = test: Induction of autophagy in human HCT-116 cells assessed as upregulation of LC3-II expression at 0.5 uM incubated for 48 hrs by Western blot analysis; format: functional, cell-based
HCT-116 [10] = test: Induction of autophagy in human HCT-116 cells assessed as downregulation of LC3B-I expression at 0.5 uM incubated for 48 hrs by Western blot analysis; format: functional, cell-based
HCT-116 [11] = test: Induction of autophagy in human HCT-116 cells assessed as effect on Atg-7 protein expression at 0.5 uM incubated for 48 hrs by Western blot analysis; format: functional, cell-based
HCT-116 [12] = test: Induction of intracellular ROS generation in human HCT-116 cells at IC50 by DCFH-DA staining based analysis; format: functional, cell-based; details: time 24-48 hrs, TDE = time-dependent effect
In short: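 HCT116 plated at 5×10^3 cells/well, grown overnight, then exposed 24 h or 48 h at the IC50 concentration. Loaded with 10 µM DCFH-DA for 30 min at 37 °C, medium swapped for PBS. Fluorescence read at ex 488/em 525 nm, normalized to cell number from a parallel MTT assay and to untreated cells. Triplicate, mean ±SD, Student's t-test.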

HCT-116 [13] = test: Induction of intracellular ROS generation in human HCT-116 cells at IC50 measured after 48 hrs by DCFH-DA staining based fluorescence microscopic analysis; format: functional, cell-based
In short: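 HCT116 on coverslips at 5×10^4 cells/well, treated 48 h at the IC50 concentration. Loaded with 10 µM DCFH-DA for 30 min at 37 °C, then imaged by fluorescence microscopy at 640X.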

HCT-116 [14] = test: Induction of cell death in human HCT-116 cells assessed as loss of membrane integrity at 0.5 uM incubated for 48 hrs by acridine orange and ethidium bromide staining based fluorescence microscopic analysis; format: functional
In short: (§2)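 HCT116 on coverslips (5×10^4 cells/well), 24 h attachment, then exposed 48 h to 0.5 µM. PBS-washed and stained a few minutes with a 1:1 mix of acridine orange (100 µg/mL) and ethidium bromide (100 µg/mL). Viewed at once by fluorescence microscopy at 640X, scoring green vs orange nuclei and punctate cytoplasmic staining.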

HCT-116 [15] = test: Induction of cell death in human HCT-116 cells assessed as appearance of neutral pH vacuoles originated from engulfment of extracellular fluid at 0.5 uM incubated for 48 hrs by acridine orange and ethidium bromide staining based fluorescence microscopic analysis; format: functional; in short: as §2
HCT-116 [16] = test: Cytotoxicity against human HCT-116 cells assessed as reduction in colony formation treated for 48 hrs and measured after 10 days post last treatment by crystal violet staining based analysis; format: functional, cell-based; details: dose 0.1-5 µM, time 9.0 day, in the assay text read “7 days” for “10 days”
In short: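 HCT116 seeded at 5×10^4 cells/well. After 24 h, treated 48 h at 0.1–0.5 and 5 µM, then grown a further 7 days. Fixed and stained 30 min with 6.0% glutaraldehyde plus 0.5% crystal violet, then washed. Dye taken up in 5% acetic acid and read at 592 nm.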

HCT-116 [17] = test: Induction of autophagy in human HCT-116 cells assessed as upregulation of Atg-7 protein expression at 0.5 uM incubated for 48 hrs by Western blot analysis; format: functional, cell-based
HCT-116 [18] = test: Induction of autophagy in human HCT-116 cells assessed as upregulation of Beclin-1 protein expression at 0.5 uM incubated for 48 hrs by Western blot analysis; format: functional, cell-based

O=C(c1cc(Br)ccc1O)c1[nH]c(Cl)c(Cl)c1Br
inactive: Activity (HCT-116 [8])
active: Activity (HCT-116 [2]) | Activity (MCF7) | Activity (HCT-116 [3]) | Activity (HCT-116 [4]) | Activity (HCT-116 [5]) | Activity (HCT-116 [6]) | Activity (HCT-116 [7]) | Activity (HCT-116 [9]) | Activity (HCT-116 [10]) | Activity (HCT-116 [11]) | Activity (HCT-116 [12]) Tde | Activity (HCT-116 [13]) | Activity (HCT-116 [14]) | Activity (HCT-116 [15]) | Activity (HCT-116 [16]) Dose-Dependent Effect
175 µM: IC50 at 48 h [1]

O=C(c1cc(Br)ccc1O)c1[nH]c(Br)c(Cl)c1Br
86.6 µM: IC50 at 48 h [1]
active: Activity (HCT-116 [2]) | Activity (MCF7) | Activity (HCT-116 [3]) | Activity (HCT-116 [4]) | Activity (HCT-116 [5]) | Activity (HCT-116 [6]) | Activity (HCT-116 [7]) | Activity (HCT-116 [11]) | Activity (HCT-116 [12]) Tde | Activity (HCT-116 [13]) | Activity (HCT-116 [14]) | Activity (HCT-116 [15]) | Activity (HCT-116 [16]) Dose-Dependent Effect
inactive: Activity (HCT-116 [8])

O=C(c1cc(Br)ccc1O)c1[nH]c(Br)c(Br)c1Br
active: Activity (HCT-116 [2]) | Activity (MCF7) | Activity (HCT-116 [3]) | Activity (HCT-116 [4]) | Activity (HCT-116 [5]) | Activity (HCT-116 [6]) | Activity (HCT-116 [7]) | Activity (HCT-116 [11]) | Activity (HCT-116 [12]) Tde | Activity (HCT-116 [13]) | Activity (HCT-116 [14]) | Activity (HCT-116 [15]) | Activity (HCT-116 [16]) Dose-Dependent Effect
inactive: Activity (HCT-116 [8])
62.8 µM: IC50 at 48 h [1]

O=C(c1cc(Br)cc(Br)c1O)c1[nH]c(Br)c(Br)c1Br
inactive: Activity (HCT-116 [8])
57.7 µM: IC50 at 48 h [1]
active: Activity (HCT-116 [2]) | Activity (MCF7) | Activity (HCT-116 [3]) | Activity (HCT-116 [4]) | Activity (HCT-116 [5]) | Activity (HCT-116 [6]) | Activity (HCT-116 [7]) | Activity (HCT-116 [17]) | Activity (HCT-116 [18]) | Activity (HCT-116 [12]) Tde | Activity (HCT-116 [13]) | Activity (HCT-116 [14]) | Activity (HCT-116 [15])

O=C(c1cc(Br)ccc1O)c1[nH]c(Cl)c(Br)c1Br
61.5 µM: IC50 at 48 h [1]
active: Activity (HCT-116 [2]) | Activity (MCF7) | Activity (HCT-116 [3]) | Activity (HCT-116 [4]) | Activity (HCT-116 [5]) | Activity (HCT-116 [6]) | Activity (HCT-116 [7]) | Activity (HCT-116 [9]) | Activity (HCT-116 [10]) | Activity (HCT-116 [11]) | Activity (HCT-116 [12]) Tde | Activity (HCT-116 [13]) | Activity (HCT-116 [14]) | Activity (HCT-116 [15]) | Activity (HCT-116 [16]) Dose-Dependent Effect
inactive: Activity (HCT-116 [8])
